Active and inactive are the calls of the source. The rule behind the calls is not given here.
Columns and labels:
Rattus norvegicus [1] = species: Rattus norvegicus; assay: Displacement of [3H]Muscimol from GABAA alpha-1-alpha-5 receptor in Sprague-Dawley rat brain cortex membrane at 100 uM
Procedure, shortened: (§1)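 Well-washed membranes from adult male Sprague-Dawley rat cortex or cerebellum (50–200 μg protein). Incubated 60 min on ice in 50 mM Tris/citrate, pH 7.3, with 6 nM [3H]muscimol and test compound. […] Filtered and counted by scintillation. IC50 and pseudo-Hill coefficient obtained by nonlinear regression.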

[2] = biological target: Gamma-aminobutyric acid receptor subunit alpha-6 (Rattus norvegicus) (UniProt P30191); assay: Displacement of [3H]Muscimol from GABAAalpha6 receptor in Sprague-Dawley rat brain cerebellum membrane at 100 uM; type: tissue-based; procedure, shortened: as §1
Sequence of Gamma-aminobutyric acid receptor subunit alpha-6 (Rattus norvegicus) (P30191 whole entry): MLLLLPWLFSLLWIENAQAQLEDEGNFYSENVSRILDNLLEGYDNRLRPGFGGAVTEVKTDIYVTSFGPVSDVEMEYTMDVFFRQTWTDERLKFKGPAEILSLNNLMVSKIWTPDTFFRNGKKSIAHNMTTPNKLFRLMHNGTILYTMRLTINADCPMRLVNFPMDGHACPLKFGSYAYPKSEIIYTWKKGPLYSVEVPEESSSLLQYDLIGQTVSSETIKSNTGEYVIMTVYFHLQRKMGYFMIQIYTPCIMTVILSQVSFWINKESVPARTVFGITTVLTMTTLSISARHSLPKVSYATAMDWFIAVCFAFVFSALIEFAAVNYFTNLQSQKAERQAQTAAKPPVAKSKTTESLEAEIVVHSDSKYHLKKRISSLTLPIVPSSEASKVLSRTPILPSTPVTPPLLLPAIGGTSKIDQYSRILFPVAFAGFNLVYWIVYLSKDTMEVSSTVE

[3] = biological target: Gamma-aminobutyric acid receptor subunit alpha-6 (Rattus norvegicus) (UniProt P30191); assay: Displacement of [3H]Muscimol from GABAAalpha6 receptor in Sprague-Dawley rat brain cerebellum membrane at 1 mM; type: tissue-based; procedure, shortened: as §1
Rattus norvegicus [4] = species: Rattus norvegicus; assay: Displacement of [3H]Muscimol from GABAA alpha-1-alpha-5 receptor in Sprague-Dawley rat brain cortex membrane at 1 mM; procedure, shortened: as §1
[5] = biological target: Gamma-aminobutyric acid receptor subunit alpha-6 (Rattus norvegicus) (UniProt P30191); assay: (§2) Displacement of [3H]Muscimol from GABAAalpha6 receptor in Sprague-Dawley rat brain cerebellum membrane; type: tissue-based; procedure, shortened: as §1
[6] = biological target: Gamma-aminobutyric acid receptor subunit alpha-6 (Rattus norvegicus, UniProt P30191); assay: as §2; type: tissue-based; procedure, shortened: as §1
Sequence of Gamma-aminobutyric acid receptor subunit alpha-6 (P30191 whole entry): as above

[7] = (§3) Displacement of [3H]Muscimol from GABAA alpha-1-alpha-5 receptor in Sprague-Dawley rat brain cortex membrane; procedure, shortened: as §1
Rattus norvegicus [8] = species: Rattus norvegicus; assay: as §3; procedure, shortened: as §1

With `CNCc1nnc(S)o1` the inhibition (Rattus norvegicus [1]) was 17%, the inhibition [2] was 9% and the inhibition [3] was 16%. The inhibition (Rattus norvegicus [4]) was 24%.
`NCCc1nnc(S)o1` showed an inhibition (Rattus norvegicus [1]) of 9%, an inhibition [2] of 23% and an inhibition [3] of 67%. For the same molecule, the inhibition (Rattus norvegicus [4]) was 61%.
`NCc1nnc(S)o1` showed an inhibition (Rattus norvegicus [1]) of 58%, a logIC50 [5] of 1.69 and an IC50 [6] of 49 µM. It also gave an inhibition [2] of 61%, an IC50 [7] of 57 µM and a logIC50 (Rattus norvegicus [8]) of 1.76. It also gave an inhibition [3] of 95% and an inhibition (Rattus norvegicus [4]) of 99%.
Work on `Cc1nnc(S)o1` yielded an inhibition (Rattus norvegicus [1]) of 20%, an inhibition [2] of -4% and an inhibition [3] of -3%. The inhibition (Rattus norvegicus [4]) was 10%.
For `Oc1nnc(C2CCNCC2)n1Cc1ccccc1`, the inhibition (Rattus norvegicus [1]) was 18%, the inhibition [2] was 14% and the inhibition [3] was 52%. It also gave an inhibition (Rattus norvegicus [4]) of 56%.
For `Oc1nnc(C2CCN(Cc3ccccc3)CC2)o1`, the inhibition (Rattus norvegicus [1]) was 12%, the inhibition [2] was 7% and the inhibition [3] was 30%. For the same molecule, the inhibition (Rattus norvegicus [4]) was 50%.
Molecule `CNCc1nnc(O)o1` has an inhibition (Rattus norvegicus [1]) of 14%, an inhibition [2] of 22% and an inhibition [3] of 64%. It also gave an inhibition (Rattus norvegicus [4]) of 58%.
In the case of `Sc1nnc(C2CCCNC2)o1` (stereo not given), the inhibition (Rattus norvegicus [1]) is reported as 12%, the inhibition [2] is reported as 15% and the inhibition [3] is reported as 42%. The inhibition (Rattus norvegicus [4]) was 51%.
In the case of `Sc1nnc([C@@H]2CCCN2)o1`, the inhibition (Rattus norvegicus [1]) is reported as 21%, the inhibition [2] is reported as -2% and the inhibition [3] is reported as 31%. The inhibition (Rattus norvegicus [4]) was 36%.
Work on `Sc1nnc(C2CCNCC2)n1Cc1ccccc1` yielded an inhibition (Rattus norvegicus [1]) of -6% and an inhibition [2] of 13%.
Molecule `S=c1[nH]nc(C2CCCCC2)o1` has an inhibition (Rattus norvegicus [1]) of 10%, an inhibition [2] of 0% and an inhibition [3] of -3%. It also gave an inhibition (Rattus norvegicus [4]) of 18%.
In the case of `Sc1nnc(C2CCN(Cc3ccccc3)CC2)o1`, the inhibition (Rattus norvegicus [1]) is reported as 3%, the inhibition [2] is reported as 6% and the inhibition [3] is reported as 30%. It also gave an inhibition (Rattus norvegicus [4]) of 33%.
`Oc1nnc(C2CCCNC2)o1` (stereo not given) showed an inhibition (Rattus norvegicus [1]) of 1%, an inhibition [2] of 9% and an inhibition [3] of 10%. The inhibition (Rattus norvegicus [4]) was 24%.
For `NCc1nnc(S)n1Cc1ccccc1`, the Activity (Rattus norvegicus [1]) was “inactive”, the Activity [2] was “inactive” and the Activity [3] was “inactive”. The Activity (Rattus norvegicus [4]) was “inactive”.
Work on `CN(C)Cc1nnc(S)o1` yielded an inhibition (Rattus norvegicus [1]) of 22%, an inhibition [2] of 3% and an inhibition [3] of 37%. It also gave an inhibition (Rattus norvegicus [4]) of 47%.
For `c1ccc(CN2CCC(c3nnco3)CC2)cc1`, the inhibition (Rattus norvegicus [1]) was -5%, the inhibition [2] was 1% and the inhibition [3] was -5%. It also gave an inhibition (Rattus norvegicus [4]) of 1%.
`NCCc1nnc(O)o1` gave an inhibition (Rattus norvegicus [1]) of 85%, a logIC50 [5] of 0.868 and an IC50 [6] of 7.4 µM. The inhibition [2] was 89%, the IC50 [7] was 9.4 µM and the logIC50 (Rattus norvegicus [8]) was 0.971. The inhibition [3] was 98% and the inhibition (Rattus norvegicus [4]) was 100%.
Work on `CN1CCC(c2nnc(O)o2)CC1` yielded an inhibition (Rattus norvegicus [1]) of 4%, an inhibition [2] of 6% and an inhibition [3] of 26%. For the same molecule, the inhibition (Rattus norvegicus [4]) was 27%.
For `NCc1nnc(O)n1Cc1ccccc1`, the inhibition (Rattus norvegicus [1]) was 4%, the inhibition [2] was 1% and the inhibition [3] was 2%. For the same molecule, the inhibition (Rattus norvegicus [4]) was 11%.
Molecule `Cc1nnc(O)o1` has an inhibition (Rattus norvegicus [1]) of 7%, an inhibition [2] of 3% and an inhibition [3] of 4%. For the same molecule, the inhibition (Rattus norvegicus [4]) was 26%.
In the case of `Oc1nnc([C@@H]2CCCN2)o1`, the inhibition (Rattus norvegicus [1]) is reported as 5%, the inhibition [2] is reported as 8% and the inhibition [3] is reported as 13%. The inhibition (Rattus norvegicus [4]) was 10%.
In the case of `Oc1nnc(C2CCCCC2)o1`, the inhibition (Rattus norvegicus [1]) is reported as 18%, the inhibition [3] is reported as 1% and the inhibition (Rattus norvegicus [4]) is reported as -2%.
For `CN1CCC(c2nnc(S)o2)CC1`, the inhibition (Rattus norvegicus [1]) was 6%, the inhibition [2] was 8% and the inhibition [3] was 27%. It also gave an inhibition (Rattus norvegicus [4]) of 48%.
`CN(C)Cc1nnc(O)o1` showed an inhibition (Rattus norvegicus [1]) of 3%, an inhibition [2] of 5% and an inhibition [3] of 26%. It also gave an inhibition (Rattus norvegicus [4]) of 27%.
`C[C@@H](N)c1nnc(O)o1` gave an inhibition (Rattus norvegicus [1]) of 26%, an inhibition [2] of 13% and an inhibition [3] of 34%. It also gave an inhibition (Rattus norvegicus [4]) of 16%.

Reference: ChEMBL document CHEMBL1155944 (J Med Chem, 2008)
